Rows were chosen to be rich in hits. Some 2.3% of all compounds tested hit in one or more screens of this group.
TRPC4 agonist: activators of mouse TRPC4 channel, primary screen, Fluo4 calcium, HEK293 TRPC4beta/mu-opioid cells; Short transient receptor potential channel 4 (Mus musculus), Q9QUQ5; Fluo4 calcium fluorescence; hits give high values; B-score at 10 µM; 310,000 tested, 0.49% active;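 active = B-score above 5 SD of library B-scores, and initial fluorescence ratio not above library mean plus 5 SD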;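 note: positive B-score marks a calcium rise read as TRPC4 activation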
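System – HEK293 cells stably co-expressing mouse TRPC4beta and mu-opioid receptor · Signal – Fluo4 calcium-sensitive dye fluorescence, kinetic, 1 Hz baseline · Benchmarks – buffer (low) and maximal DAMGO (high) · Read-out – B score of integrated fluorescence ratio per well · Incubation – dye loading 45 min room temperature, 110 s kinetic read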
TRPC6 activator: mouse TRPC6 channel activators, primary screen, cell-based, HEK293, membrane potential dye; HEK293-TRPC6 membrane potential dye fluorescence; hits give high values; B-score at 10 µM; Short transient receptor potential channel 6 (Mus musculus), Q61143; 310,000 tested, 0.13% active; AID 2550, 2010;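 active = B-score of the integrated fluorescence ratio above library mean plus 3 SD, and starting fluorescence ratio within library mean plus 5 SD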;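 note: higher score means more depolarization so channel activation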
TRPC4 PAM: positive allosteric modulators of TRPC4, primary screen, cell-based, mouse TRPC4beta, HEK293 mu-opioid, Fluo-4 calcium; DAMGO EC20, Fluo-4 Ca2+ flux; hits give high values; B-score at 10 µM; 310,000 tested, 0.42% active;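 active = B-score of calcium response area above 5 SD of library B-scores, with initial fluorescence ratio within 5 SD of library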
TRPC4 block: inhibitors of mouse TRPC4 channel, primary screen, Fluo4 calcium, HEK293 TRPC4beta/mu-opioid cells; Short transient receptor potential channel 4 (Mus musculus), Q9QUQ5; 300,000 tested, 0.39% active; B-score at 10 µM; DAMGO-evoked Fluo4 calcium flux; hits give low values;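 active = B-score over 3 SD under the library average, no early fluorescence shift, positive overall ratio signal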
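Signal: kinetic Fluo4 fluorescence imaging of calcium influx. Material: stable TRPC4beta/mu-opioid receptor HEK293 cells. Probe or stimulus: DAMGO in two steps, submaximal then maximal.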
TRPC6 inh: mouse TRPC6 channel inhibitors, primary screen, cell-based, HEK293, membrane potential dye; Short transient receptor potential channel 6 (Mus musculus), Q61143; ACh-evoked depolarization; hits give low values; B-score at 10 µM; 310,000 tested, 1.1% active; AID 2553, 2010;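 active = B-score under library mean minus 3 SD, initial fluorescence not abnormally high, positive integrated signal ratio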;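 note: B-score derived from integrated fluorescence ratio over the kinetic read; more negative B-score means stronger inhibition of depolarization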
Each line names hits and unclear results; the compound was inactive in the other large screens.

COc1ccc(NS(=O)(=O)c2csc(C(N)=O)c2)cc1OC	TRPC4 PAM 16
Cc1cccc(NC(=O)C2CCCN(S(=O)(=O)c3ccc4[nH]c(=O)ccc4c3)C2)n1 (stereo not drawn)	none
Cc1cccc(NC(=O)CC2C(=O)NCCN2C(=O)Nc2ccc(Cl)cc2)c1 (stereo not drawn)	none
CCOc1ccccc1NC(=O)CCn1ccnc1	none
Cc1ccc(/C=C2\SC(=S)N(CCCC(=O)Nc3ccccc3C(=O)O)C2=O)cc1	none
CN1C(=O)NC(c2cccc(F)c2)C2=C1CC(C)(C)CC2=O (stereo not drawn)	none
CCOC(=O)C1(Cc2cccc(OC)c2)CCN(Cc2cnc(SC)nc2)CC1	TRPC4 block -5
Cc1cccn2c(=O)c3cc(C(=O)NC4CCCCC4)c(=N)n(Cc4ccc(F)cc4)c3nc12	none
Cc1cc(C)c(S(=O)(=O)NCc2cccs2)cc1C	TRPC4 PAM 13
CN(C)S(=O)(=O)c1ccc2c(c1)nc(CCC(=O)NCCc1ccc(Cl)cc1)n2C	none
CCOc1ccccc1C(=O)NCCc1cnc[nH]1	TRPC4 PAM 17
c1ccc2c(CC3=NCCN3)cccc2c1	none
CCN(CC(=O)NCCN1CCOCC1)S(=O)(=O)c1ccc(F)cc1	none
CC(=O)Nc1ccc(C(=O)NCC(c2ccco2)N(C)C)cc1 (stereo not drawn)	none
Cc1nn(-c2ccc(F)cc2)c(Cl)c1C(=O)N(C)CC(=O)Nc1cccc(F)c1	none
CN(C)CCCN(Cc1cc2cc3c(cc2[nH]c1=O)OCO3)C(=S)NCc1ccco1	TRPC4 block -6
CCCCNCCCOc1ccc(C)cc1Br	none
Cc1c(CN2CCC(n3nccc3NC(=O)C3CC3)CC2)[nH]c2ccccc12	TRPC4 agonist 64
Nc1c(Cl)cc(-c2csc(N3CCCC3c3nc4cc(Cl)c(N5CCCCC5)cc4n3CCOCCO)n2)cc1Cl (stereo not drawn)	none
N/C(=N\OC(=O)COc1ccc2ccccc2c1Br)c1ccncc1	TRPC6 inh -5.02
COc1ccccc1NC(=O)COC(=O)c1ccccc1C(=O)N1CCN(c2ccccc2)CC1	TRPC4 PAM 11
Cc1noc(C)c1S(=O)(=O)Nc1ccc(C(C)C)cc1	none
Cc1nc(N2CCN(Cc3ccccc3)CC2)nc2c1CCC2	none
O=[N+]([O-])c1ccccc1CNC1CCCc2ccccc21 (stereo not drawn)	TRPC4 block -6
CN1CCN(c2ccc(NC(=O)c3ccc(Br)o3)cc2)CC1	TRPC4 block -7
O=C(CC(=O)c1c(F)cccc1Cl)c1ccccc1O	TRPC4 agonist 84
COc1ccc(CNCCC(c2ccccc2)c2ccc3c(c2)OCO3)cc1 (stereo not drawn)	TRPC4 agonist 125
OC(COc1ccc2ccccc2c1)Cn1ccnc1 (stereo not drawn)	TRPC4 PAM 11
COc1ccc(NC(=S)NCC(c2ccco2)N2CCCC2)cc1 (stereo not drawn)	none
Cc1ccc(N(CC(=O)N2CCN(c3ccc(F)cc3)CC2)S(=O)(=O)c2c(C)noc2C)cc1	none
Cc1ccc(N(CC(=O)NC2CCCC2)C(=O)CNC(=O)c2cccs2)cc1F	TRPC4 block -7
CN(C)c1ccc(C2N3CC4(C)CN2CC(C)(C3)C4O)cc1 (stereo not drawn)	none
O=C(C1CCN(Cc2ccc(F)cc2)CC1)N1CCN(C/C=C/c2ccccc2)CC1	none
Cc1cc(N2CCN(C)CC2)n2cc(-c3ccc(F)cc3)nc2n1	TRPC4 PAM 15
Cc1cc(C(C)(C)C)c(O)c(C)c1CC1=NCCN1	TRPC4 PAM 17
CCn1cnc2cc(NCc3ccc(C)cc3)ccc21	none
CCOC(=O)c1ccc2ncc(C(=O)OCC)c(NCCN3CCOCC3)c2c1	none

Compound activity deposited in PubChem by Johns Hopkins Ion Channel Center.
